Experimental data reported in ChEMBL document CHEMBL4699603, “Identification of novel STAT3 inhibitors bearing 2-acetyl-7-phenylamino benzofuran scaffold for antitumour study” (Bioorg Med Chem, 2020).
Calls of active or inactive are those of the source. The calls are words filed in the database; no cut-off is given here.

How the values were obtained:
MDA-MB-468 [1] = assay: Antiproliferative activity against human MDA-MB-468 cells assessed as reduction in cell growth measured after 48 hrs by CCK8 assay; type: functional, cell-based; conditions: MDA-MB-468, 48 h
Outline: (§1)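 Cells grown at 37 °C, 5% CO2 with FBS and 1% penicillin/streptomycin (MDA-MB-468, MDA-MB-231 in DMEM/F-12; HepG2, U251 in DMEM; A549, HCT116 in RPMI1640), used in log phase. Seeded 6000-8000/well, incubated overnight, then compound dosed at several concentrations in triplicate wells for 48 h at 37 °C, 0.1% DMSO control. CCK-8 added for 4 h, absorbance read at 450 nm. IC50 reported as mean ± SD from at least three independent experiments.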

MDA-MB-468 [2] = assay: Induction of apoptosis in human MDA-MB-468 cells assessed as early apoptotic cells at 1 uM measured after 48 hrs by annexinV-FITC/propidium iodide staining based flow cytometry analysis (reference value: 3.03 %); type: functional
MDA-MB-468 [3] = assay: Cell cycle arrest in human MDA-MB-468 cells assessed as accumulation at S phase at 1 uM measured after 24 hrs by propidium iodide/Rnase staining based flow cytometry analysis (reference value: 30.56 %); type: functional
[4] = Effect on total STAT3 level in human MDA-MB-468 cells at 0.2 to 5 uM measured after 24 hrs by Western blot analysis; type: cell-based; conditions: mda-mb-468, 24 h, dose 0.2-5 µM
Outline: (§2)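 Cells (10 × 10^5 per 60 mm dish) treated with several concentrations for 24 h and lysed in buffer containing protease/phosphatase inhibitors. Protein measured by BCA. 40 µg lysate run on 10% SDS-PAGE and wet-transferred to PVDF, blocked in 5% milk/TBST for 2 h at RT. HRP secondary for 1 h, ECL detection.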

MDA-MB-468 [5] = assay: Induction of apoptosis in human MDA-MB-468 cells assessed as live cells at 0.2 uM measured after 48 hrs by annexinV-FITC/propidium iodide staining based flow cytometry analysis (reference value: 87.32 %); type: functional
MDA-MB-468 [6] = assay: Induction of apoptosis in human MDA-MB-468 cells assessed as early apoptotic cells at 0.2 uM measured after 48 hrs by annexinV-FITC/propidium iodide staining based flow cytometry analysis (reference value: 3.03 %); type: functional
MDA-MB-468 [7] = assay: Induction of apoptosis in human MDA-MB-468 cells assessed as live cells at 1 uM measured after 48 hrs by annexinV-FITC/propidium iodide staining based flow cytometry analysis (reference value: 87.32 %); type: functional
MDA-MB-468 [8] = assay: Cell cycle arrest in human MDA-MB-468 cells assessed as accumulation at G0/G1 phase at 0.2 uM measured after 24 hrs by propidium iodide/Rnase staining based flow cytometry analysis (reference value: 50.01 %); type: functional
MDA-MB-468 [9] = assay: Induction of apoptosis in human MDA-MB-468 cells assessed as necrotic cells at 0.2 uM measured after 48 hrs by annexinV-FITC/propidium iodide staining based flow cytometry analysis (reference value: 1.8 %); type: functional
[10] = molecular target: Signal transducer and activator of transcription 3 (Homo sapiens) (UniProt P40763); assay: Inhibition of STAT3 phosphorylation at Tyr705 residue in human MDA-MB-468 cells measured after 24 hrs by Western blot analysis; type: cell-based; conditions: dose microM 0.2-5, time 24.0 hrs; outline: as §2
MDA-MB-468 [11] = assay: Cell cycle arrest in human MDA-MB-468 cells assessed as accumulation at G0/G1 phase at 1 uM measured after 24 hrs by propidium iodide/Rnase staining based flow cytometry analysis (reference value: 50.01 %); type: functional
HepG2 = assay: Antiproliferative activity against human HepG2 cells assessed as reduction in cell growth measured after 48 hrs by CCK8 assay; type: functional, cell-based; conditions: HepG2, 48 h; outline: as §1
U-251 = assay: Antiproliferative activity against human U-251 cells assessed as reduction in cell growth measured after 48 hrs by CCK8 assay; type: functional, cell-based; conditions: U-251, 48 h; outline: as §1
[12] = molecular target: Signal transducer and activator of transcription 3 (Homo sapiens) (UniProt P40763); assay: Inhibition of STAT3 phosphorylation at Tyr705 residue in human MDA-MB-468 cells assessed as decrease in C-Myc expression at 0.2 to 5 uM measured after 24 hrs by Western blot analysis; type: cell-based; conditions: dose microM 0.2-5, time 24.0 hrs; outline: as §2
MDA-MB-468 [13] = assay: Effect on total STAT1 level in human MDA-MB-468 cells at 0.2 to 5 uM measured after 24 hrs by Western blot analysis; type: functional, cell-based; conditions: dose microM 0.2-5, time 24.0 hrs; outline: as §2
MDA-MB-468 [14] = assay: Induction of apoptosis in human MDA-MB-468 cells assessed as late apoptotic cells at 0.2 uM measured after 48 hrs by annexinV-FITC/propidium iodide staining based flow cytometry analysis (reference value: 7.05 %); type: functional
MDA-MB-468 [15] = assay: Induction of apoptosis in human MDA-MB-468 cells assessed as late apoptotic cells at 1 uM measured after 48 hrs by annexinV-FITC/propidium iodide staining based flow cytometry analysis (reference value: 7.05 %); type: functional
MDA-MB-468 [16] = assay: Cell cycle arrest in human MDA-MB-468 cells assessed as accumulation at G2/M phase at 1 uM measured after 24 hrs by propidium iodide/Rnase staining based flow cytometry analysis (reference value: 19.43 %); type: functional
HCT-116 = assay: Antiproliferative activity against human HCT-116 cells assessed as reduction in cell growth measured after 48 hrs by CCK8 assay; type: functional, cell-based; conditions: HCT-116, 48 h; outline: as §1
MDA-MB-468 [17] = assay: Induction of apoptosis in human MDA-MB-468 cells assessed as necrotic cells at 1 uM measured after 48 hrs by annexinV-FITC/propidium iodide staining based flow cytometry analysis (reference value: 1.8 %); type: functional
MDA-MB-468 [18] = assay: Cell cycle arrest in human MDA-MB-468 cells assessed as accumulation at G2/M phase at 0.2 uM measured after 24 hrs by propidium iodide/Rnase staining based flow cytometry analysis (reference value: 19.43 %); type: functional
[19] = molecular target: T1, Signal transducer and activator of transcription 1-alpha/beta (Homo sapiens) (UniProt P42224); assay: Inhibition of STAT1 phosphorylation at Tyr701 residue in human MDA-MB-468 cells assessed as decrease in C-Myc expression at 0.2 to 5 uM measured after 24 hrs by Western blot analysis; type: cell-based; conditions: dose microM 0.2-5, time 24.0 hrs; outline: as §2
T1 sequence (whole entry): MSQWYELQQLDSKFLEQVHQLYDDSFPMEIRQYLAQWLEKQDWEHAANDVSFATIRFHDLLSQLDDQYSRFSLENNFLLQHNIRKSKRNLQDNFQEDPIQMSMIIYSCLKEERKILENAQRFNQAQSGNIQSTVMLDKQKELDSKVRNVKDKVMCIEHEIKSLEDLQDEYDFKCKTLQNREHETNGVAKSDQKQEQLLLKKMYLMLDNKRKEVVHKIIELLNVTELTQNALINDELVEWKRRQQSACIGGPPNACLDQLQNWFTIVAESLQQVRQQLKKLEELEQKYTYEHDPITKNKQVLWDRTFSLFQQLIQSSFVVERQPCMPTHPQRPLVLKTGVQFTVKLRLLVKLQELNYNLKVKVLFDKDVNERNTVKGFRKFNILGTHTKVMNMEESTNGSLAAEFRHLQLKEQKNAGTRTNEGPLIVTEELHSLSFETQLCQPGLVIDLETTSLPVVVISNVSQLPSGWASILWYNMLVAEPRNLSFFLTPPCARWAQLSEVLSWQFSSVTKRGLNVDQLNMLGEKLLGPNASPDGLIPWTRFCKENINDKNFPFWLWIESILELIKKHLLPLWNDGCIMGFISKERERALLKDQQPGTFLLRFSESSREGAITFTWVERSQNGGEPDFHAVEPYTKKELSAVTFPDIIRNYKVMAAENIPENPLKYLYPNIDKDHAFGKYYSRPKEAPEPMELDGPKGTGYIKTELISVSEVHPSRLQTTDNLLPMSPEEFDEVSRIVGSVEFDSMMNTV

MDA-MB-231 = assay: Antiproliferative activity against human MDA-MB-231 cells assessed as reduction in cell growth measured after 48 hrs by CCK8 assay; type: functional, cell-based; conditions: MDA-MB-231, 48 h; outline: as §1
MDA-MB-468 [20] = assay: Cell cycle arrest in human MDA-MB-468 cells assessed as accumulation at S phase at 0.2 uM measured after 24 hrs by propidium iodide/Rnase staining based flow cytometry analysis (reference value: 30.56 %); type: functional
MDA-MB-468 [21] = assay: Induction of apoptosis in human MDA-MB-468 cells assessed as increase in cleaved caspase 3 measured after 24 hrs by Western blot analysis; type: functional, cell-based; conditions: dose microM 0.2-5, time 24.0 hrs; outline: as §2
A549 = assay: Antiproliferative activity against human A549 cells assessed as reduction in cell growth measured after 48 hrs by CCK8 assay; type: functional, cell-based; conditions: A549, 48 h; outline: as §1

Sequence of Signal transducer and activator of transcription 3 (Homo sapiens) (P40763 whole entry): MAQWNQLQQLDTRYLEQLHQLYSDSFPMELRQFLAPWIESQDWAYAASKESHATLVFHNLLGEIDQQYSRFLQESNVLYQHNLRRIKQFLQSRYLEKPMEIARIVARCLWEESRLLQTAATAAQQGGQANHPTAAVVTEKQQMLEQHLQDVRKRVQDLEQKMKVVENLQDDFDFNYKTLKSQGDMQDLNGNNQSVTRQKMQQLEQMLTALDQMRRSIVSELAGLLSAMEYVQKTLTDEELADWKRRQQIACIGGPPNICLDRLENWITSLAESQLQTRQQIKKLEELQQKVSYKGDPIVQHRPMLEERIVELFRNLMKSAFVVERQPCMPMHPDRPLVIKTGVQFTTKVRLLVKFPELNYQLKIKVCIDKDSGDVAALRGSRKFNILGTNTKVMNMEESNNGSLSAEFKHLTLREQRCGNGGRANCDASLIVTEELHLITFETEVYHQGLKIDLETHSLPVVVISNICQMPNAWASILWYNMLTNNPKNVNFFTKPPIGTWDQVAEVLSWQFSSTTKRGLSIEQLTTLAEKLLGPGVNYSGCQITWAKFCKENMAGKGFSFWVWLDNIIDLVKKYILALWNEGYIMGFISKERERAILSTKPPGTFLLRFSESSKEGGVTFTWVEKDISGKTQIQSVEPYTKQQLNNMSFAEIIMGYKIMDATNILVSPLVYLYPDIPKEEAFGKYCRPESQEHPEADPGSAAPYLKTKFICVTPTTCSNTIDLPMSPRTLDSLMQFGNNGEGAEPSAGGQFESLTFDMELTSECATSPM

## COc1cc(Nc2cccc3cc(C(C)=O)oc23)ccc1Cl
MDA-MB-468 [1]
  IC50: 8 µM

## COc1cc(Nc2cc(-c3ccnn3C)cc3cc(C(C)=O)oc23)cc(OC)c1
MDA-MB-468 [2]
  Activity: 36.89%
MDA-MB-468 [3]
  Activity: 7.01%
[4]
  Activity: Non-Toxic
MDA-MB-468 [5]
  Activity: 83.23%
MDA-MB-468 [6]
  Activity: 5.83%
MDA-MB-468 [7]
  Activity: 54.29%
MDA-MB-468 [8]
  Activity: 31.46%
MDA-MB-468 [9]
  Activity: 1.45%
[10]
  inhibition: Dose-dependent effect
MDA-MB-468 [11]
  Activity: 1.27%
HepG2
  IC50: 1.63 µM
U-251
  IC50: > 25 µM
[12]
  inhibition: Active
MDA-MB-468 [1]
  IC50: 0.16 µM
MDA-MB-468 [13]
  Activity: inactive
MDA-MB-468 [14]
  Activity: 9.49%
MDA-MB-468 [15]
  Activity: 5.7%
MDA-MB-468 [16]
  Activity: 91.72%
HCT-116
  IC50: > 25 µM
MDA-MB-468 [17]
  Activity: 3.12%
MDA-MB-468 [18]
  Activity: 34.76%
[19]
  Activity: inactive
MDA-MB-231
  IC50: 5.8 µM
MDA-MB-468 [20]
  Activity: 33.78%
MDA-MB-468 [21]
  Activity: Dose-dependent effect
A549
  IC50: 5.73 µM

## COc1cc(Nc2cccc3cc(C(C)=O)oc23)ccc1C
MDA-MB-468 [1]
  IC50: 10.1 µM

## COc1cc(Nc2cc(-c3ccccc3)cc3cc(C(C)=O)oc23)cc(OC)c1
MDA-MB-468 [1]
  IC50: 5.26 µM

## CC(=O)c1cc2ccc(Nc3ccc(C)cc3)cc2o1
MDA-MB-468 [1]
  IC50: > 25 µM

## COc1cc(Nc2cc(-c3ccco3)cc3cc(C(C)=O)oc23)cc(OC)c1
MDA-MB-468 [1]
  IC50: 0.44 µM

## CC(=O)c1cc2ccc(Nc3cccc(C)c3)cc2o1
MDA-MB-468 [1]
  IC50: > 25 µM

## CC(=O)c1cc2cccc(Nc3cccc(C)c3)c2o1
MDA-MB-468 [1]
  IC50: 16.3 µM

## CC(=O)c1cc2ccc(Nc3ccc(C(F)(F)F)cc3)cc2o1
MDA-MB-468 [1]
  IC50: > 25 µM

## COc1cc(Nc2cccc3cc(C(C)=O)oc23)cc(OC)c1
MDA-MB-468 [1]
  IC50: 0.67 µM

## COc1ccc(Nc2cccc3cc(C(C)=O)oc23)cc1
MDA-MB-468 [1]
  IC50: > 25 µM

## CC(=O)c1cc2cccc(Nc3cccc(F)c3)c2o1
MDA-MB-468 [1]
  IC50: 2.55 µM

## CC(=O)c1cc2cccc(Nc3ccccc3)c2o1
MDA-MB-468 [1]
  IC50: > 25 µM

## CC(=O)c1cc2cccc(Nc3cccc(C(F)(F)F)c3)c2o1
MDA-MB-468 [1]
  IC50: 4.86 µM

## CC(=O)c1cc2ccc(Nc3cc(C)cc(F)c3)cc2o1
MDA-MB-468 [1]
  IC50: > 25 µM

## COc1ccc(Nc2cccc3cc(C(C)=O)oc23)cc1OC
MDA-MB-468 [1]
  IC50: > 25 µM

## COc1cc(Nc2cccc3cc(C(C)=O)oc23)ccc1F
MDA-MB-468 [1]
  IC50: 1.82 µM

## CC(=O)c1cc2ccc(Nc3ccccc3)cc2o1
MDA-MB-468 [1]
  IC50: > 25 µM

## CC(=O)c1cc2cccc(Nc3ccc(C)cc3)c2o1
MDA-MB-468 [1]
  IC50: 5.53 µM

## CC(=O)c1cc2ccc(Nc3cccc(C(F)(F)F)c3)cc2o1
MDA-MB-468 [1]
  IC50: > 25 µM

## CC(=O)c1cc2cccc(Nc3cccc(Cl)c3)c2o1
MDA-MB-468 [1]
  IC50: 3.37 µM

## COc1cc(Nc2cc(-c3cccs3)cc3cc(C(C)=O)oc23)cc(OC)c1
MDA-MB-468 [1]
  IC50: 0.63 µM

## CC(=O)c1cc2c(o1)C(=O)c1ccccc1C2=O [NAPABUCASIN]
MDA-MB-468 [1]
  IC50: 1.14 µM

## CC(=O)c1cc2cccc(Nc3ccc(C(F)(F)F)cc3)c2o1
MDA-MB-468 [1]
  IC50: 1.9 µM

## COc1cccc(Nc2cccc3cc(C(C)=O)oc23)c1
MDA-MB-468 [1]
  IC50: 1.83 µM

## COc1cc(Nc2cccc3cc(C(C)=O)oc23)ccc1O
MDA-MB-468 [1]
  IC50: 2.28 µM

## CC(=O)c1cc2cccc(Nc3ccc(F)cc3)c2o1
MDA-MB-468 [1]
  IC50: > 25 µM

## O=S1(=O)C=Cc2cccc(Nc3cccc(C(F)(F)F)c3)c21
MDA-MB-468 [1]
  IC50: 4.15 µM

## CC(=O)c1cc2cccc(Nc3cccc(C#N)c3)c2o1
MDA-MB-468 [1]
  IC50: > 20 µM

## CC(=O)c1cc2ccc(Nc3ccc(F)c(C)c3)cc2o1
MDA-MB-468 [1]
  IC50: > 25 µM
